# In ChEMBL document CHEMBL1138555, “N-acylated and N,N'-diacylated imidazolidine-2-thione derivatives and N,N'-diacylated tetrahydropyrimidine-2(1H)-thione analogues: synthesis and antiproliferative activity” (Eur J Med Chem, 2009):
# Calls of active or inactive are those of the source. No cut-off for these calls is given here.
# System: Human immunodeficiency virus 1
# Assay: Antiviral activity against HIV1 in human MT4 cells assessed as prevention of virus-induced cytopathogenicity
# Assay type: functional, organism-based
# Method in brief: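 MT-4 cells, 1 × 10⁴ per well, with serial compound dilutions from a 100 mM DMSO stock. Infected with HIV-1 at 100 CCID50. Four-day incubation at 37 °C, then viable cells measured by MTT. Read-out is inhibition of virus-induced cytopathogenicity, assessed at non-cytotoxic concentrations.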
row,SMILES,Activity
1,CC(C)(C)C(=O)/C(C#N)=C/N1CCNC1=S,inactive
2,N#C/C(=C\N1CCNC1=S)C(=O)Nc1ccc(Cl)cc1,inactive
3,CCOC(=O)/C(=C/N1CCNC1=S)C(=O)c1ccccc1,inactive
4,O=C(C(=CN1CCNC1=S)C(=O)c1ccccc1)c1ccccc1,inactive
5,N#CC(C#N)=CN1CCNC1=S,inactive
6,CC(=O)/C(=C/N1CCNC1=S)C(=O)c1ccccc1,inactive
7,COC(=O)/C(=C\N1CCNC1=S)C(C)=O,inactive
8,N#C/C(=C\N1CCNC1=S)C(=O)c1ccccc1,inactive
9,COC(=O)/C(C#N)=C/N1CCNC1=S,inactive
10,CC(=O)C(=CN1CCNC1=S)C(C)=O,inactive
11,N#C/C(=C\N1CCNC1=S)C(N)=O,inactive
